Measurements reported in ChEMBL document CHEMBL2375253, “Discovery of novel 2,6-disubstituted pyridazinone derivatives as acetylcholinesterase inhibitors” (Eur J Med Chem, 2013).

Columns and labels:
Acetylcholinesterase = target: T1, Acetylcholinesterase (Rattus norvegicus, UniProt P37136); assay: Inhibition of AChE in rat cerebral cortex homogenates using acetylthiocholine iodide as substrate after 8 mins by Ellman's spectrophotometric method; format: tissue-based
T1 sequence (P37136 whole entry): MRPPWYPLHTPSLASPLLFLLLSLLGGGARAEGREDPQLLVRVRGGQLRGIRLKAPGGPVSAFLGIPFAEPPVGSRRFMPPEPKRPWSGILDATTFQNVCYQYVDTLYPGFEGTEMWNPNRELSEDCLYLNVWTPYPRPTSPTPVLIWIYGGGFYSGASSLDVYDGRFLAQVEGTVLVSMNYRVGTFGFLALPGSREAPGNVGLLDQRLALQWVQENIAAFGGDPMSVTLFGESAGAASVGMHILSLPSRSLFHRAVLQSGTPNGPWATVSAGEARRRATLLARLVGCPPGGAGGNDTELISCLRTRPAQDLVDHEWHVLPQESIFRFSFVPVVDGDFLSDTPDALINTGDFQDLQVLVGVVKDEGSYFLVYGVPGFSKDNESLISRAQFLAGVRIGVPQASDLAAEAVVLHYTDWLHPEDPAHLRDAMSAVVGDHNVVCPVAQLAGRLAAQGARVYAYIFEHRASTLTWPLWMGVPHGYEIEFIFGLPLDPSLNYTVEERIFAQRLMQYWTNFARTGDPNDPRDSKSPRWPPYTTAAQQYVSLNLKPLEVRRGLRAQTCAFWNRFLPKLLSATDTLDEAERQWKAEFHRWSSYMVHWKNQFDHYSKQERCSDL
Summary of the method: (§1)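 Ellman colorimetric assay. Compounds were dissolved in DMSO to 10 mM and diluted in double-distilled water. Each mixture held compound, phosphate buffer ([…]) and enzyme with substrate. For AChE, rat cerebral cortex homogenate was used with acetylthiocholine iodide (2 mM solution). For BuChE, rat serum was used with S-butyrylthiocholine iodide (2 mM solution). Incubated 8 min, stopped with 3% SDS, then 0.2% DTNB added. Absorbance read at 440 nm, duplicates.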

Rattus norvegicus = organism: Rattus norvegicus; assay: Selectivity ratio of IC50 for rat serum BuChE to IC50 for AChE in rat cerebral cortex homogenates; format: tissue-based
Butyrylcholinesterase = Butyrylcholinesterase (Rattus norvegicus, UniProt Q9JKC1); assay: Inhibition of rat serum BuChE using S-butyrylthiocholine iodide as substrate after 8 mins by Ellman's spectrophotometric method; summary of the method: as §1
Butyrylcholinesterase, sequence (Q9JKC1 whole entry): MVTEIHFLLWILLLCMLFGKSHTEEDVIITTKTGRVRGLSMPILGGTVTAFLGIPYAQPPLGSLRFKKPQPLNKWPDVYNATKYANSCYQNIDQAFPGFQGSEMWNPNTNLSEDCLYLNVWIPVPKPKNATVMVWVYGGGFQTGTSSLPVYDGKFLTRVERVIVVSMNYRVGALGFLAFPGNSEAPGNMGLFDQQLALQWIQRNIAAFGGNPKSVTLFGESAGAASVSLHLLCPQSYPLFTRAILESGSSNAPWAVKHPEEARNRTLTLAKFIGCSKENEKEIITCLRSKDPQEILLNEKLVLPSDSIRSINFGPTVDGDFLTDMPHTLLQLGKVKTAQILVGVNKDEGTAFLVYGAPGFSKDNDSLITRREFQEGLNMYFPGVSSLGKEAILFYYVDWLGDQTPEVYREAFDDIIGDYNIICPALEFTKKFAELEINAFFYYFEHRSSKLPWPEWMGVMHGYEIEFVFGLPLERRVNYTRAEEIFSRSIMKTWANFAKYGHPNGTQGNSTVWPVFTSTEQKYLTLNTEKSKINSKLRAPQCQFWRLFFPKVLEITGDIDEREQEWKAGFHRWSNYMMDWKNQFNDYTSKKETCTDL

Compound	IC50 (Acetylcholinesterase; read-out: IC50) [nM]	Ratio IC50 (Rattus norvegicus)	IC50 (Butyrylcholinesterase) [nM]	IC50 (Acetylcholinesterase)
CCN(CC)C(=O)C1CCN(C(=O)Nc2cccc(Cn3nc(Nc4ccccc4C(C)C)ccc3=O)c2)CC1	1500			
CCN(CC)C(=O)C1CCN(C(=O)Nc2cccc(Cn3nc(Nc4ccccc4)ccc3=O)c2)CC1	3280	> 12	> 40000	
CCN(CC)C(=O)C1CCN(C(=O)Nc2cccc(Cn3nc(-c4ccc(C)cc4)ccc3=O)c2)CC1	2010			
CCN(CC)C(=O)C1CCN(C(=O)Nc2cccc(Cn3nc(-c4cccc(C#N)c4)ccc3=O)c2)CC1	220			
CCN(CC)C(=O)C1CCN(C(=O)Nc2cccc(Cn3nc(Nc4ccccc4C(F)(F)F)ccc3=O)c2)CC1	119			
CCN(CC)C(=O)C1CCN(C(=O)Nc2cccc(Cn3ncccc3=O)c2)CC1	4900			
CCN(CC)C(=O)C1CCN(C(=O)Nc2cccc(Cn3nc(-c4cccc(C)c4)ccc3=O)c2)CC1	746			
CCN(CC)C(=O)C1CCN(C(=O)Nc2cccc(Cn3nc(Nc4cccc(C(F)(F)F)c4)ccc3=O)c2)CC1	135			
CCN(C)C(=O)C1CCN(C(=O)Nc2cccc(Cn3nc(Nc4ccccc4C)ccc3=O)c2)CC1	473	> 84	> 40000	
CCN(CC)C(=O)C1CCN(C(=O)Nc2cccc(Cn3nc(-c4ccc5ccccc5c4)ccc3=O)c2)CC1	462			
CCN(CC)C(=O)C1CCN(C(=O)Nc2cccc(Cn3nc(-c4cccc5ccccc45)ccc3=O)c2)CC1	188	> 212	> 40000	
CCN(CC)C(=O)C1CCN(C(=O)Nc2cccc(Cn3nc(Nc4ccc(C(F)(F)F)cc4)ccc3=O)c2)CC1	4840			
Cc1ccccc1Nc1ccc(=O)n(Cc2cccc(NC(=O)N3CCC(C(=O)N(C)C(C)C)CC3)c2)n1	46	217	10000	
CCN(CC)C(=O)C1CCN(C(=O)Nc2cccc(Cn3nc(Nc4cccc(C)c4)ccc3=O)c2)CC1	1420			
c1ccc(CN2CCC(CCN=c3cc4c(n[nH]3)-c3ccccc3C4)CC2)cc1	10			
Cc1ccccc1Nc1ccc(=O)n(Cc2cccc(NC(=O)N3CCC(C(=O)N(C(C)C)C(C)C)CC3)c2)n1	116			
CCN(CC)C(=O)C1CCN(C(=O)Nc2cccc(Cn3nc(-c4ccccc4C)ccc3=O)c2)CC1	2610			
CCN(CC)C(=O)C1CCN(C(=O)Nc2cccc(Cn3nc(-c4cccc(Br)c4)ccc3=O)c2)CC1	623			
CCN(C(=O)C1CCN(C(=O)Nc2cccc(Cn3nc(Nc4ccccc4C)ccc3=O)c2)CC1)C(C)C	28	196	5500	
CCN(CC)C(=O)C1CCN(C(=O)Nc2cccc(Cn3nc(-c4ccccc4)ccc3=O)c2)CC1	1660	> 24	> 40000	
CCN(CC)C(=O)C1CCN(C(=O)Nc2cccc(Cn3nc(Nc4ccc(C)cc4)ccc3=O)c2)CC1	19800			
CCN(CC)C(=O)C1CCN(C(=O)Nc2cccc(Cn3nc(Nc4c(C)cccc4C)ccc3=O)c2)CC1	607			
CCN(CC)C(=O)C1CCN(C(=O)Nc2cccc(Cn3nc(-c4cccc(Cl)c4)ccc3=O)c2)CC1	648			
CCN(CC)C(=O)C1CCN(C(=O)Nc2cccc(Cn3nc(Nc4ccccc4C)ccc3=O)c2)CC1	49	> 816	> 40000	
Cc1ccccc1Nc1ccc(=O)n(Cc2cccc(NC(=O)N3CCC(C(=O)N4CCOCC4)CC3)c2)n1				Not Active
CCc1ccccc1Nc1ccc(=O)n(Cc2cccc(NC(=O)N3CCC(C(=O)N(CC)CC)CC3)c2)n1	188			
CCN(CC)C(=O)C1CCN(C(=O)Nc2cccc(Cn3nc(Nc4cccc5ccccc45)ccc3=O)c2)CC1	126			
Cc1ccccc1Nc1ccc(=O)n(Cc2cccc(NC(=O)N3CCC(C(=O)N(C)C)CC3)c2)n1	7600			
c1ccc(CN2CCC(CCNc3cc4c(nn3)-c3ccccc3CC4)CC2)cc1	39			
